The source made the active and inactive calls. The rule behind the calls is not given here.
What was measured:
[1] = target: Sarcoplasmic/endoplasmic reticulum calcium ATPase 1 (Oryctolagus cuniculus, UniProt P04191); test: Inhibition of SERCA1 in NewZealand rabbit skeletal muscle SR vesicles using ATP as substrate incubated for 2 mins followed by Ca2+ addition by NADH coupled enzyme assay
Procedure, shortened: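 SR vesicles (1 mg prot./ml) incubated with compound (10–70 μM) for 2 min at 37 °C, pH 7.2. Ca2+-ATPase rate measured by NADH-coupled enzyme assay as absorbance at 340 nm, 37 °C. Compared with untreated control; mean ± SD from at least three independent experiments.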

[2] = target: Sarcoplasmic/endoplasmic reticulum calcium ATPase 1 (Oryctolagus cuniculus) (UniProt P04191); test: Binding affinity to cytosolic region of SERCA1 ATP binding site in NewZealand rabbit SR vesicles assessed as conformational changes by measuring decrease in fluorescence intensity at IC50 incubated for 1 hr by FITC probe labeling based analysis
Sarcoplasmic/endoplasmic reticulum calcium ATPase 1 (Oryctolagus cuniculus), sequence (P04191 whole entry): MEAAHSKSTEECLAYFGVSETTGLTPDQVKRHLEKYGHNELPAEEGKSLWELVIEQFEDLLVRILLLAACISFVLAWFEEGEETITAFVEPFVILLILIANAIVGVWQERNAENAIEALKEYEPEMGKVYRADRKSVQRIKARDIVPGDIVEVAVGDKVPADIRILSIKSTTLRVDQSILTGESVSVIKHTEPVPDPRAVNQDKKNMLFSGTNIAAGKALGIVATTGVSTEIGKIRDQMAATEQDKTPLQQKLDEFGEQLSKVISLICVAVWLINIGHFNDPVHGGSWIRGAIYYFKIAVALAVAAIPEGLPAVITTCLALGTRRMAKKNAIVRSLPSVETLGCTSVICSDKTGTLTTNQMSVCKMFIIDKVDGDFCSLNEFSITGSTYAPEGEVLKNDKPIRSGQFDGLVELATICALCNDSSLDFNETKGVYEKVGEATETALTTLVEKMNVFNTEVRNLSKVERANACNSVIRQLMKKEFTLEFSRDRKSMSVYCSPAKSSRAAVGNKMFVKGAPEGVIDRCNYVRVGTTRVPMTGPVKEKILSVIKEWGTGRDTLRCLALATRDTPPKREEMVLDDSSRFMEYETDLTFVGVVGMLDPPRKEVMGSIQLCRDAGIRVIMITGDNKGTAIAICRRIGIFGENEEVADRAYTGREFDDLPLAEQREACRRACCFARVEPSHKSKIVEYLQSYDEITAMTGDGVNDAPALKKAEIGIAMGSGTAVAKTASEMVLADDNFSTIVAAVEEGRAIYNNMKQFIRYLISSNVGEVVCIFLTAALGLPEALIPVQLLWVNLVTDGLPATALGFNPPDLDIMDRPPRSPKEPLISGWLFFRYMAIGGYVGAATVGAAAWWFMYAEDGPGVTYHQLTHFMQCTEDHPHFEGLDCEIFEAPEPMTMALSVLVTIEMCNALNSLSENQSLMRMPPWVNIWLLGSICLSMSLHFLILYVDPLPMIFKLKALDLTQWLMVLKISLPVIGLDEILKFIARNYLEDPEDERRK
Procedure, shortened: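 FITC labelling of SR vesicles (protein 12.5 mg/mL) after 1 h preincubation with compound, used as a probe of the cytosolic region of SERCA1. Figure legend states 30 min incubation at 20 mg/mL SR protein. Read-out is the decrease in FITC fluorescence versus untreated control. Mean ± SD from at least three independent experiments, each sample measured 2–3 times.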

[3] = target: Sarcoplasmic/endoplasmic reticulum calcium ATPase 1 (Rattus norvegicus) (UniProt Q64578); test: Inhibition of SERCA1 in glucose-stimulated rat INS-1E cells assessed as decline in insulin release preincubated for 24 hrs followed by glucose addition and measured after 30 mins by RIA
Sarcoplasmic/endoplasmic reticulum calcium ATPase 1 (Rattus norvegicus), sequence (Q64578 whole entry): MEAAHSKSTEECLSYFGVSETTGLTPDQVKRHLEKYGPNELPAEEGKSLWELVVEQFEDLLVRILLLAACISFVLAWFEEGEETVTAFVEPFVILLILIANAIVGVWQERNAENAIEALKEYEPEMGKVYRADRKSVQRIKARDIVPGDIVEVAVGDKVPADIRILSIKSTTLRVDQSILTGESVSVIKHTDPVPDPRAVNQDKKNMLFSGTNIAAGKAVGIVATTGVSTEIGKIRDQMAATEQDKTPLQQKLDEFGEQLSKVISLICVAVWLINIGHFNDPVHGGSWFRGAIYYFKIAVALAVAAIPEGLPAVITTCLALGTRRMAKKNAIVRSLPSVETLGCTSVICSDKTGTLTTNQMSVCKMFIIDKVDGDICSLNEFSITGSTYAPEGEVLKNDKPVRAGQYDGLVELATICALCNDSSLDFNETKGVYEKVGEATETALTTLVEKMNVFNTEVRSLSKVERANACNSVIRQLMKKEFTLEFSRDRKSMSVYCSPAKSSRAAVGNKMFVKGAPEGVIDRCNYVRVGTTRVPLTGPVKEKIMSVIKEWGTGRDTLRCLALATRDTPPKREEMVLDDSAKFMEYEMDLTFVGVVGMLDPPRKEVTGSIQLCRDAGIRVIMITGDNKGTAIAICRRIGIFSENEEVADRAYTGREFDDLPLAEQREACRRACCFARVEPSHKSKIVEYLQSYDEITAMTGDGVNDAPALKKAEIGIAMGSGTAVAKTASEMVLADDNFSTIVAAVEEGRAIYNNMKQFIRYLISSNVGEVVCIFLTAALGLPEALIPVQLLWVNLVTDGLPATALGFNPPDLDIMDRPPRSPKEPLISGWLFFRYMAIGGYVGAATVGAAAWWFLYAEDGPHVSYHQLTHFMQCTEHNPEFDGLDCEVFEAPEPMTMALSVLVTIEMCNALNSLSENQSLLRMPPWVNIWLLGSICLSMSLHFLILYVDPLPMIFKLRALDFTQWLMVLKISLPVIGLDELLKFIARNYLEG
Procedure, shortened: (§1)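 INS-1E cells preincubated 24 h with compound, then washed and incubated 30 min at 37 °C in glucose-free KRBH. A further 30 min at 37 °C followed in KRBH containing 16.7 mM glucose. Insulin in collected supernatants determined by RIA with rat insulin standard.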

[4] = target: Sarcoplasmic/endoplasmic reticulum calcium ATPase 1 (Rattus norvegicus) (UniProt Q64578); test: Inhibition of SERCA1 in rat INS-1E cells assessed as insulin release preincubated for 24 hrs followed by incubation in glucose-free buffer and measured after 30 mins by RIA; assay type: cell-based; procedure, shortened: as §1
[5] = tested on: INS-1E; test: Induction of SERCA2b expression in rat INS-1E cells at IC50 for cell viability incubated for 24 hrs by Western blot analysis; assay type: functional, cell-based
Procedure, shortened: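 INS-1E cells grown in RPMI 1640 (11 mM glucose) were exposed to compound for 24 h, then lysed in ice-cold lysis buffer, homogenized through a needle and centrifuged. Lysates (15 μg/lane) separated by SDS-PAGE and immunoblotted for SERCA2. Signal normalized to β-actin and given as %, average of 3–6 experiments.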

[6] = target: Sarcoplasmic/endoplasmic reticulum calcium ATPase 1 (Rattus norvegicus) (UniProt Q64578); test: Inhibition of SERCA1 in rat INS-1E cells assessed as induction of apoptosis by measuring increase in late apoptotic cells at IC50 for cell viability incubated for 24 hrs by Annexin V-FITC/propidium iodide staining based flow cytometry
Procedure, shortened: (§2)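 INS-1E cells incubated 24 h with compound, then stained with Annexin V-FITC/propidium iodide. Living, early apoptotic and late apoptotic fractions scored by flow cytometry and compared with untreated cells.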

[7] = target: Sarcoplasmic/endoplasmic reticulum calcium ATPase 1 (Rattus norvegicus) (UniProt Q64578); test: Inhibition of SERCA1 in rat INS-1E cells assessed as induction of apoptosis by measuring decrease in living cells at IC50 for cell viability incubated for 24 hrs by Annexin V-FITC/propidium iodide staining based flow cytometry; procedure, shortened: as §2
[8] = target: Sarcoplasmic/endoplasmic reticulum calcium ATPase 1 (Oryctolagus cuniculus) (UniProt P04191); test: Binding affinity to transmembrane region of SERCA1A ATP binding site in NewZealand rabbit SR vesicles assessed as conformational changes by measuring intrinsic Trp fluorescence at IC50 incubated for 30 mins by spectrofluorometric analysis
Procedure, shortened: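 SR vesicles (1 mg protein/mL) incubated 30 min with compound, at 37 °C per methods or room temperature per legend. Trp fluorescence excited at 295 nm, with emission maxima at 336 and 358 nm. Conformational change expressed as the I358/I336 ratio versus untreated control.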

[9] = target: Sarcoplasmic/endoplasmic reticulum calcium ATPase 1 (Rattus norvegicus) (UniProt Q64578); test: Inhibition of SERCA1 in rat INS-1E cells assessed as induction of apoptosis by measuring increase in early apoptotic cells at IC50 for cell viability incubated for 24 hrs by Annexin V-FITC/propidium iodide staining based flow cytometry; procedure, shortened: as §2

Sarcoplasmic/endoplasmic reticulum calcium ATPase 1, sequence (P04191 whole entry): as the sequence (P04191 whole entry) above

IC50 ([1]; read-out: IC50) [µM]	Activity [2]	inhibition [3]	inhibition [4]	Activity [8]	IC50 ([1]; sr)	Structure (SMILES)	Activity [5]	inhibition [6]	inhibition [7]	inhibition [9]
24.6	inactive	Active	inactive	inactive	–	Cc1cc2c3c(c1)-c1c(O)cc(-c4cc5ccc(O)cc5o4)cc1O[C@@]3(c1ccc(O)cc1O)Oc1cc(O)ccc1-2	Active	inactive	Active	Active
–	Active	Active	inactive	Active	Not Active	CC1(C)Oc2cc3oc(-c4cc(O)cc(O)c4)cc3cc2CC1O (stereo not drawn) [(+/-)-MORACIN P]	–	inactive	Active	Active
18.9	inactive	Active	inactive	inactive	–	CC1=C[C@@H]2c3c(O)cc(-c4cc5ccc(O)cc5o4)cc3O[C@@]3(c4ccc(O)cc4O)Oc4cc(O)ccc4[C@@H](C1)[C@H]23	Active	inactive	Active	Active
29.4	Active	Active	inactive	Active	–	CC(C)=CCC/C(C)=C/Cc1cc([C@@H]2CC(=O)c3c(O)cc(O)cc3O2)c(O)cc1O	–	Active	Active	Active
–	Active	Active	inactive	Active	Not Active	CC(C)(O)C1Cc2cc3cc(-c4cc(O)cc(O)c4)oc3cc2O1 (stereo not drawn) [MORACIN O]	–	inactive	Active	Active
35.6	Active	Active	inactive	Active	–	COc1cc(O)c([C@@H]2CC(=O)c3c(O)cc(O)cc3O2)cc1C/C=C(\C)CCC=C(C)C	–	Active	Active	Active
43.6	Active	Active	inactive	Active	–	CC(C)=CCc1c(-c2ccc(O)cc2O)oc2c3c(cc(O)c2c1=O)OC(C)(C)C=C3 [MORUSIN]	–	Active	Active	inactive
